For orientation: EC50 means the concentration giving half of the maximal effect.

The record followed here is ChEMBL document CHEMBL3352597, “Heck products of parthenolide and melampomagnolide-B as anticancer modulators that modify cell cycle progression” (Eur J Med Chem, 2014).

Assay [1] deals with Oocyte. The assay can be described thus: Inhibition of immature stage VI Xenopus oocyte maturation assessed as inhibition of progesterone-mediated maturation measured as germinal vesicle (nuclear) breakdown after overnight incubation. The settings on record: Xenopus laevis. Type of assay: functional, cell-based.
The test system of assay [2] is Xenopus. The assay can be described thus: Inhibition of MPF in immature stage VI Xenopus oocyte by Western blot analysis. In short, it runs like this: (§1)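 Oocytes pre-treated with DMSO or compound, stimulated with progesterone, and lysed at the time 50% of DMSO oocytes reached GVBD. Lysates analysed by 10% gel western blot with phospho-Cdc2 Tyr15 (inhibitory site) and phospho-MAPK antibodies (1:1000), tubulin 1:20,000. Membrane blocked in 1% BSA, 60 min, room temperature.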
(In general: Immunoblotting shows a protein as a band on a membrane.)

The test system of assay [3] is Oocyte. The assay can be described thus: Inhibition of immature stage VI Xenopus oocyte maturation assessed as inhibition of progesterone-mediated maturation measured as germinal vesicle (nuclear) breakdown at 1 to 100 uM after overnight incubation. The class given is functional, cell-based.
Assay [4] has as its system Oocyte. In words: Inhibition of immature stage VI Xenopus oocyte maturation assessed as inhibition of progesterone-mediated maturation measured as germinal vesicle (nuclear) breakdown at 100 uM after overnight incubation. Type of assay: functional, cell-based. A digest of the protocol:
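Oocytes (20 per well) pre-treated overnight with compound (100 μM final, DMSO) or DMSO vehicle, then stimulated with 2 μg/ml progesterone. GVBD (animal-pole white spot) scored at the time 50% of DMSO controls reach GVBD. Rate relative to control: 1.0 means no difference, above 1.0 acceleration, below 1.0 delay, 0.0 no maturation. Differences over 20% followed up.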

In assay [5] the test system is Xenopus. The assay can be described thus: Inhibition of Cyclin B/CDK in immature stage VI Xenopus oocyte by Western blot analysis. In short, it runs like this:
as §1

Assay [6] in a line: Anticancer activity against human PC3 cells assessed as growth inhibition at 10^-5 M. Conditions: PC-3, read-out: GI. Type of assay: functional. In short, it runs like this: (§2)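 NCI-60 human tumour cell line panel screened at a single concentration of 10^-5 M; value is percent growth inhibition relative to untreated growth.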
Assay [7] in a line: Anticancer activity against human MOLT4 cells assessed as growth inhibition at 10^-5 M. The settings on record: MOLT-4, read-out: GI. Type of assay: functional. In short, it runs like this:
as §2

Each structure is given as a SMILES string. Calls of active or inactive are those of the source. The calls are words filed in the database; no cut-off is given here.

For `C/C1=C\CC[C@@]2(C)O[C@@H]2[C@H]2OC(=O)/C(=C/c3ccc(N)cc3)[C@@H]2CC1`, in assay [1], the EC50 was 5 µM. For the same compound, the inhibition result in assay [2] and in assay [5] was “inactive” in each case. Moreover, the inhibition entry in assay [3] and in assay [4] was “Active” in each case. Further, the inhibition of growth at 10 µM in assay [6] came to 20.5%; in assay [7], 24.2%.
